Three molecules from ChEMBL document CHEMBL1151987, “Glionitrin A, an antibiotic-antitumor metabolite derived from competitive interaction between abandoned mine microbes” (J Nat Prod, 2009) can be followed below.

One assay has as its system Trichophyton rubrum. In words: Antifungal activity against Trichophyton rubrum IFO 9185. In kind it is functional.
The subject of a further assay is Aspergillus fumigatus. Nature of the assay: Antifungal activity against Aspergillus fumigatus HIC 6094. In kind it is functional.
The test system of the next assay is Micrococcus luteus. Nature of the assay: Antibacterial activity against Micrococcus luteus IFC 12708. It counts as functional.
Another assay has as its system Bacillus subtilis. Nature of the assay: Antibacterial activity against Bacillus subtilis ATCC 6633. It counts as functional.
In another assay the test system is Proteus vulgaris. Nature of the assay: Antibacterial activity against Proteus vulgaris ATCC 3851. In kind it is functional.
The test system of assay [1] is Salmonella enterica subsp. enterica. In words: Antibacterial activity against Salmonella Typhimurium ATCC 14028. It counts as functional, Salmonella enterica subsp. enterica serovar Typhimurium.
For assay [2], the system named is Staphylococcus aureus. In words: Antibacterial activity against methicillin-resistant Staphylococcus aureus ATCC 43300. In kind it is functional.
Assay [3] relates to Staphylococcus aureus. Nature of the assay: Antibacterial activity against methicillin-resistant Staphylococcus aureus ATCC 700787. It counts as functional.
In assay [4] the test system is Staphylococcus aureus. Nature of the assay: Antibacterial activity against methicillin-resistant Staphylococcus aureus ATCC 700788. In kind it is functional.
The next assay has as its system HCT-116. In words: Cytotoxicity against human HCT116 cells. In kind it is functional, cell-based. An outline of the steps: (§1)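 Cell proliferation inhibition measured by MTT assay; the value is reported as IC50 in µM.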
The next assay has as its system A549. Nature of the assay: Cytotoxicity against human A549 cells. In kind it is functional, cell-based. An outline of the steps:
as §1

The next assay has as its system AGS. Nature of the assay: Cytotoxicity against human AGS cells. It counts as functional, cell-based. In a few lines: as §1
Another assay has as its system DU-145. Nature of the assay: Cytotoxicity against human DU145 cells. In kind it is functional, cell-based. In a few lines: as §1
In the next assay the test system is MCF7. Nature of the assay: Cytotoxicity against human MCF7 cells. In kind it is functional, cell-based. An outline of the steps: as §1
The subject of a further assay is HepG2. Nature of the assay: Cytotoxicity against human HepG2 cells. In kind it is functional, cell-based. In a few lines: as §1

Structures are written as SMILES. ≈ marks a conversion by molar mass, not a printed value.

On to `C[C@@H]1[C@H](O)[C@@H](C)/C=C/C=C/C=C/C=C/C=C/C=C/C=C/[C@H](O[C@@H]2O[C@H](C)[C@@H](O)[C@H](N)[C@@H]2O)C[C@@H]2O[C@](O)(C[C@@H](O)C[C@@H](O)[C@H](O)CC[C@@H](O)C[C@@H](O)CC(=O)O[C@H]1C)C[C@H](O)[C@H]2C(=O)O` [AMPHOTERICIN B], for which the MIC against Trichophyton rubrum was 1.56 µg/mL (≈ 1.69 µM).
Take `CN1C(=O)[C@@]23Cc4ccc([N+](=O)[O-])cc4N2C(=O)[C@@]1(CO)SS3` [GLIONITRIN A]: the MIC stood at 12.5 µg/mL (≈ 35.4 µM) against Aspergillus fumigatus; 12.5 µg/mL (≈ 35.4 µM) against Trichophyton rubrum; 0.78 µg/mL (≈ 2.21 µM) against Micrococcus luteus; 6.25 µg/mL (≈ 17.7 µM) against Bacillus subtilis; 3.13 µg/mL (≈ 8.86 µM) against Proteus vulgaris; 3.13 µg/mL (≈ 8.86 µM) in [1]. For the same molecule, the MIC against Staphylococcus aureus [2], against Staphylococcus aureus [3] and in the assay with Staphylococcus aureus [4] was 0.78 µg/mL (≈ 2.21 µM) throughout. Moreover, the 50% inhibitory concentration (IC50) is 820 nM with HCT-116; 550 nM in the assay on A549; 450 nM in the assay on AGS; 240 nM in the assay on DU-145; 2000 nM in the assay with MCF7; 2300 nM with HepG2.
For the molecule `CC1(C)S[C@@H]2[C@H](NC(=O)[C@H](N)c3ccccc3)C(=O)N2[C@H]1C(=O)O` [AMPICILLIN], the MIC with Micrococcus luteus was found to be 0.78 µg/mL (≈ 2.23 µM); in the assay on Bacillus subtilis it was 3.13 µg/mL (≈ 8.96 µM); with Proteus vulgaris, 1.56 µg/mL (≈ 4.46 µM); in assay [1] it was 12.5 µg/mL (≈ 35.8 µM); in the assay with Staphylococcus aureus [2], 12.5 µg/mL (≈ 35.8 µM); with Staphylococcus aureus [3], 12.5 µg/mL (≈ 35.8 µM). For the same molecule, in the assay on Staphylococcus aureus [4], it took 25 µg/mL (≈ 71.5 µM) to inhibit growth (MIC).

Broadly, the MIC is the lowest concentration that inhibits growth of the organism. A higher MIC goes with weaker potency. The IC50 is the point on the concentration scale where inhibition reaches its midpoint.
